Bioassay records: PubChem BioAssay, The Scripps Research Institute Molecular Screening Center
PAFAH1B2 inh: blocks human PAF acetylhydrolase 1b catalytic subunit 2. P68402. actives 1.2% (n = 340,000). recombinant PAFAH1B2, FP-rhodamine activity probe, fluorescence polarization. AID 492953. inhibition, % at 3.39 µM;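 active means inhibition above the mean of all tested compounds plus 3 SD, cut at about 24% in these data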
Target sequence (P68402 whole entry, looked up): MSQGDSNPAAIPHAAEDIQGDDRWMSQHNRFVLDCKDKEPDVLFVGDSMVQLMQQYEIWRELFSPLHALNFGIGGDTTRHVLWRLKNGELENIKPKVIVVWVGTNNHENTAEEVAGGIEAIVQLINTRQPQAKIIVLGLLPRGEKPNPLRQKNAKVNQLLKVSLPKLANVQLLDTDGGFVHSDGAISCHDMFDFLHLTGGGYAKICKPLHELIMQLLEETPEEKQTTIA
PAFAH1B3 inh: blocks human PAF acetylhydrolase 1B catalytic subunit 3 | Q15102 | recombinant PAFAH1B3, FP-rhodamine probe, fluorescence polarization | inhibition, % at 3.39 µM | actives 0.28% (n = 340,000) | AID 492972;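 active means inhibition above the screen-wide average of all tested compounds plus 3 SD, cut at about 25% in these data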
Target sequence (Q15102 whole entry, looked up): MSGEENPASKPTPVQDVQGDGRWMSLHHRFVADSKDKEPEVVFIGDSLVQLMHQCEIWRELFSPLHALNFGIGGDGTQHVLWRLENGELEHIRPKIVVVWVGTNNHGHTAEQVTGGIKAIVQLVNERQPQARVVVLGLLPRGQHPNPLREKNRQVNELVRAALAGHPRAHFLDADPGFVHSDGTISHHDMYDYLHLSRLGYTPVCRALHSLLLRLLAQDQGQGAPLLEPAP
pPAFAH inh: inhibitors of human plasma PAF acetylhydrolase (pPAFAH); recombinant pPAFAH, FP-rhodamine probe fluorescence polarization; inhibition, % at 3.39 µM; Q13093; actives 1.5% (n = 330,000);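 active means inhibition above the mean inhibition across the screen plus 3 SD, cut at about 25% in these data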;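 further: inhibitors block binding of the rhodamine activity-based probe so polarization drops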
PAFAH2 FP inh: inhibitors of human PAFAH2; actives 0.99% (n = 340,000); Q99487; recombinant PAFAH2, FP-rhodamine activity probe, fluorescence polarization; inhibition, % at 3.39 µM;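 active means inhibition above the mean over all tested compounds plus 3 SD, cut at about 30% in these data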;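 further: inhibitors block probe labeling of enzyme so polarization drops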
VIM-2 inhibitor: inhibitors of Pseudomonas aeruginosa VIM-2 metallo-beta-lactamase; purified VIM-2, nitrocefin hydrolysis, epi-absorbance fluorescence; inhibition, % at 5.6 µM; actives 0.89% (n = 290,000); AID 1527;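 active means inhibition above the mean of all tested compounds plus 3 SD, cutoff set per screening run, cut at about 7.5% in these data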;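 further: red hydrolysis product quenches plate fluorescence so inhibitors raise well fluorescence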
IMP-1 inh: inhibitors of Pseudomonas aeruginosa IMP-1 metallo-beta-lactamase | inhibition, % at 5.6 µM | actives 0.45% (n = 290,000) | purified IMP-1, nitrocefin hydrolysis, epi-absorbance fluorescence;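 active means inhibition above the mean plus 3 SD of all compounds in the same screening run, cut at about 4.5% in these data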
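Test system: recombinant IMP-1 enzyme, purified / Medium: HEPES buffer pH 7.1 with ZnSO4 and Brij 35 / Doses: single dose, 5.6 µM / Times: 25 °C, 15 min preincubation, 25 min reaction / Detection: Epi-absorbance via hydrolysed-nitrocefin quenching of white-plate fluorescence, 480/530 nm, EDTA stop / Evaluation: percent inhibition from optical density relative to buffer-blank wells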
Of the large screens only hits and unclear results are named; the others gave an inactive call. An excerpt weighted towards active compounds, which were near 3.6% of everything screened.

O=C(c1ccc(F)c(F)c1)N1CCCc2ccccc21	none
CCC(=O)N1c2ccc(S(=O)(=O)N3CCOCC3)cc2CC1C (configuration not stated)	none
Clc1ccc(C2=CSC3=NCCN23)cc1Cl	none
COCCCNCCCCOc1ccc(Br)cc1Cl	none
O=C(c1cccc(Cl)c1)N1CCCc2ccccc21	none
Brc1ccc(Br)c2cnccc12	none (no result: pPAFAH inh, VIM-2 inhibitor, IMP-1 inh)
O=C1CC(Nc2ccc(N3CCOCC3)cc2)C(=O)N1c1ccccc1 (configuration not stated)	none
COc1ccccc1C(=O)NCCC(=O)N1CC=C(c2ccccc2)CC1	none (no result: VIM-2 inhibitor, IMP-1 inh)
CC1(C)C(=O)Nc2ccccc2N1C(=O)COC(=O)CNS(=O)(=O)c1ccc(F)c(F)c1F	none (no result: VIM-2 inhibitor, IMP-1 inh)
COc1cccc(N2CC(C(=O)Nc3ccc(C(=O)OC(C)C)cc3)CC2=O)c1 (configuration not stated)	pPAFAH inh 25
CC1(C)CC2CC(C)(CN2C(=O)COC(=O)c2ccc(O)cc2O)C1 (configuration not stated)	PAFAH1B2 inh 25 (no result: VIM-2 inhibitor, IMP-1 inh)
CC(C)NCC(O)COCCOc1ccc(Cl)cc1 (configuration not stated)	none
C/C(=N\Nc1cc(N2CCOCC2)ncn1)c1ccc(O)cc1	none
CN(CC(=O)Nc1ccccc1Cl)C(=O)COC(=O)c1ccc([N+](=O)[O-])s1	PAFAH1B3 inh 48, PAFAH2 FP inh 34 (no result: VIM-2 inhibitor, IMP-1 inh)
O=c1[nH]c(=O)n(CCCc2ccccc2)cc1-c1ccccc1	none (no result: pPAFAH inh, VIM-2 inhibitor, IMP-1 inh)
Cc1ccc(NC(=O)c2cc(N3C(=O)C4CC=CCC4C3=O)ccc2N2CCOCC2)cc1Cl (configuration not stated)	pPAFAH inh 26
Cc1ccc(Nc2cc(C)nn2-c2nc(C)cc(=O)[nH]2)cc1	pPAFAH inh 30
COc1ccc(S(N)(=O)=O)cc1C(=O)NNC(=O)c1cccc(S(=O)(=O)N2CCOCC2)c1	none (no result: pPAFAH inh, VIM-2 inhibitor, IMP-1 inh)
CN1CCN(S(=O)(=O)c2ccc(Br)c3ccccc23)CC1	none
S=c1[nH]nc(-c2ccco2)n1/N=C/c1ccc(Cl)cc1Cl	pPAFAH inh 31
Cc1ccc(Nc2cc(C)nn2-c2nc(C)cc(C)n2)cc1	VIM-2 inhibitor 7.8
CCN(CC(=O)NCc1ccc(Cl)cc1)C(=O)CSc1ccc(Br)cc1	PAFAH1B2 inh 26
CN1CCN(CCCNC(=O)c2ccc3c(Cl)c4c(nc3c2)CCCC4)CC1	VIM-2 inhibitor 9.4
Cc1ccc(C2SCC(=O)N2Cc2ccccc2)cc1 (configuration not stated)	PAFAH1B2 inh 29
COc1ccc(N(CC(=O)NCCSc2ccc(C)cc2)S(=O)(=O)c2ccccc2)c(OC)c1	PAFAH1B2 inh 26.6
CCCCn1c(C23CC4CC(CC(C4)C2)C3)n[nH]c1=S	PAFAH1B2 inh 29
CC(CN1CCCC1)OC(=O)c1ccc(Cl)cc1 (configuration not stated)	none
COc1ccc(NC(=O)N(C)C[C@H]2Oc3ccc(NC(=O)Cc4ccccc4)cc3CC(=O)N([C@H](C)CO)C[C@H]2C)cc1	pPAFAH inh 31.2 (no result: VIM-2 inhibitor, IMP-1 inh)
N#Cc1c(Cl)nc(N/N=C/c2ccccc2)c(Cl)c1Cl	pPAFAH inh 29
CCOc1ccc(S(=O)(=O)NCCC(=O)NCCc2ccc(OCC)c(OCC)c2)cc1	none (no result: VIM-2 inhibitor, IMP-1 inh)
CCCCCN(C(=O)CSc1n[nH]c(-c2ccc(C)cc2)n1)c1c(N)n(CCCC)c(=O)[nH]c1=O	PAFAH1B2 inh 29 (no result: VIM-2 inhibitor, IMP-1 inh)
CCOc1ncnc2c1sc1nc(C)cc(C)c12	none
Nc1c(C(=O)c2ccccc2)sc2snc(SCC(=O)c3ccccc3)c12	pPAFAH inh 27, PAFAH2 FP inh 44
COc1cc(/C=C2\CCCc3c2nc2ccccc2c3C(=O)O)cc(OC)c1O	none
Cc1cccc(N2CCN(C(=O)c3cc4n(n3)C(C(F)(F)F)CC(c3ccco3)N4)CC2)c1C (configuration not stated)	pPAFAH inh 34
Cc1cn(CC(=O)NCCc2c[nH]c3ccccc23)c(=O)[nH]c1=O	none (no result: pPAFAH inh, VIM-2 inhibitor, IMP-1 inh)
COc1cc2c(c(OC)c1OC)-c1ccc(SC)c(=O)cc1C(N)CC2 (configuration not stated)	none (no result: pPAFAH inh, VIM-2 inhibitor, IMP-1 inh)
